Source: ChEMBL document CHEMBL4651341, “The discovery of a novel series of compounds with single-dose efficacy against juvenile and adult Schistosoma species” (PLoS Negl Trop Dis, 2021)
≈ marks a conversion by molar mass, not a printed value.

Experiments:
[1] = Mean AUC inf in Swiss albino male mice at 1 mg/kg per compound (administered iv in a mixture of 5 compounds to 3 mice) assessed by LCMS/MS.; assay type: ADME, organism-based; conditions: male, Swiss albino, mouse, in vivo
Method in brief: (§1)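 Male Swiss albino mice (~30 g), 3 per experiment, mostly dosed as mixtures of 5 compounds iv via the lateral tail vein. Vehicle: 10% DMSO/90% 50 mM Na2HPO4 with 0.5% Tween-80. Blood sampled at 5, 15, 30 min and 1, 2, 4, 8, 24 h. Plasma stored at −20 °C and quantified by LC-MS after acetonitrile precipitation.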

Schistosoma mansoni [2] = experiment: Concentration required to kill 50% of 21 day old worms 5 days after drug treatment.; assay type: functional, organism-based; conditions: Puerto Rican, 120 h
Method in brief: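 Juvenile S. mansoni (Puerto Rican strain) were perfused from CD1 mice 3 weeks post-infection and washed. They were cultured 6–8 per well in 200 µL DMEM with 2 mM glutamine, penicillin/streptomycin and 10% FCS at 37 °C, 5% CO2. Viability of individual worms was scored on day 5 after dosing (120 h).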

[3] = Percentage of parent compound remaining after incubation for 30 minutes with cyropreserved human hepatocytes at a concentration of 1uM compound and 1 million cells/uL, determined by LCMS/MS; assay type: ADME, tissue-based, Hepatocyte; conditions: cryopreserved human hepatocytes, read-out: Stability
Method in brief: (§2)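 Compound was incubated at 1 µM final (2 µM working solution mixed 1:1 with hepatocyte suspension) in supplemented KHB pH 7.4. Conditions: 37 °C, 5% CO2, gentle mixing, duplicates. Reaction quenched with ice-cold acetonitrile containing standard; analysed by LC-MS/MS. % remaining = AUC at t / AUC at T0.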

[4] = Mean volume of distribution at steady state in Swiss albino male mice at 1 mg/kg per compound (administered iv in a mixture of 5 compounds to 3 mice) assessed by LCMS/MS.; assay type: ADME, organism-based; conditions: mouse, in vivo, read-out: Volume
Method in brief: (§3)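 Male Swiss albino mice (~30 g), 3 per experiment, mostly dosed as mixtures of 5 compounds iv via the lateral tail vein. Vehicle: 10% DMSO/90% 50 mM Na2HPO4 with 0.5% Tween-80. Plasma stored at −20 °C and quantified by LC-MS after acetonitrile precipitation.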

[5] = Percentage of parent compound remaining after incubation for 30 minutes with cyropreserved mouse hepatocytes at a concentration of 1uM compound and […], determined by LCMS; assay type: ADME, tissue-based, Hepatocyte; conditions: cryopreserved mouse hepatocytes, read-out: Stability; method in brief: as §2
[6] = Concentration required to kill 50% HepG2 cells as detected by MTT staining; assay type: toxicity, cell-based; conditions: homo sapiens, read-out: TC50 (the source's name)
[7] = Partition coefficient of compound between n-octanol and PBS (pH7.4); assay type: physicochemical; conditions: octanol/water, pH 7.4
Method in brief: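 Shake-flask method using octanol and PBS pH 7.4, each pre-saturated with the other. Compound was shaken 2 h at 850 rpm, 25 °C, then the phases were separated by centrifugation and both layers diluted and analysed by LC-MS/MS. LogD = log(octanol AUC × relative dilution / buffer AUC).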

[8] = Plasma protein binding determined at 10uM by LC-MS/MS.; assay type: ADME, cell-free
Method in brief: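 Equilibrium dialysis of plasma spiked at 10 µM (0.1% DMSO) against PBS pH 7.4, 6 h at 37 °C, duplicates. Both chambers analysed by LC-MS/MS after acetonitrile precipitation. % free = buffer/plasma area ratio; recovery also calculated.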

[9] = Mean plasma concentration at 4h in Swiss albino male mice at […] per compound (administered orally in a mixture of 5 compounds to 3 mice) assessed by LCMS/MS.; assay type: ADME, organism-based; conditions: mouse, po
[10] = Mean observed clearance in Swiss albino male mice at 1 mg/kg per compound (administered iv in a mixture of 5 compounds to 3 mice) assessed by LCMS/MS.; assay type: ADME, organism-based; conditions: male, Swiss albino, mouse, in vivo, read-out: Clearance (converted); method in brief: as §1
[11] = Mean oral bioavailability in Swiss albino male mice at […] per compound (administered in a mixture of 5 compounds to 3 mice) assessed by LCMS/MS.; note: dose 2.5 mg/kg; assay type: ADME, organism-based; conditions: mouse, in vivo
[12] = Solubility at 25 degC of compound (diluted from DMSO) in PBS at pH 7.4 determined after 24h (1h sonication, 22h shaking, 1h sonication) by LCMS/MS; assay type: physicochemical
[13] = Mean half-life in Swiss albino male mice at 1 mg/kg per compound (administered iv in a mixture of 5 compounds to 3 mice) assessed by LCMS/MS.; assay type: ADME, organism-based; conditions: mouse, in vivo; method in brief: as §3
Schistosoma mansoni [14] = experiment: Concentration required to kill 50% of 42 day old worms 5 days after drug treatment.; assay type: functional, organism-based; conditions: Puerto Rican, 120 h
Method in brief: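 Adult S. mansoni were perfused from CD1 mice 6 weeks post-infection and washed. They were cultured 3 pairs per well in 1 mL DMEM with 2 mM glutamine, penicillin/streptomycin and 10% FCS […] at 37 °C, 5% CO2. Viability of individual worms was scored on day 5 (120 h).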

[15] = Mean plasma concentration at 24h in Swiss albino male mice at […] per compound (administered orally in a mixture of 5 compounds to 3 mice) assessed by LCMS/MS.; assay type: ADME, organism-based; conditions: mouse, po
[16] = Mean time to peak plasma concentration in Swiss albino male mice at […] per compound (administered orally in a mixture of 5 compounds to 3 mice) assessed by LCMS/MS.; assay type: ADME, organism-based; conditions: mouse, po
[17] = Concentration of drug in plasma at 4h following oral drug adminstration at given dose. Determined by LCMS/MS; assay type: ADME, organism-based; conditions: CD1, mouse
Method in brief: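 Plasma sampled from the mice of the efficacy experiments, each animal sampled once: one animal per group at 1, 4 and 8 h, two per group at 24 h. Plasma prepared by acetonitrile protein precipitation and analysed by LC-MS against a 10-point calibration line spiked in blank matrix, with QCs at three or more levels.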

Schistosoma mansoni [18] = experiment: Percentage of worms remaining following treatment of female CD1 mice infected with S. mansoni worms (21 day old - juvenile or 42 day old - adult) with compound by oral gavage. Worms were recovered by portal perfusion with citrate saline 8-14 days post treatment and counted. Percentages are from a mean of 5 or 6 animals.; assay type: functional, Mus musculus; design: concentration or dose not given beside the values
Method in brief: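 Female CD1 mice were infected subcutaneously with 150 cercariae and treated at day 21 (juvenile) or day 42 (adult). Single oral gavage, or two doses 12 h apart, given in 7% Tween-80/3% ethanol/water (sonicated) or in 1:19 DMSO:corn oil. Controls received vehicle only. Worm recoveries are group means, n = 5–6.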

[19] = Plasma protein binding determined at 10uM by LC-MS/MS.; conditions: mouse
Schistosoma haematobium = experiment: Concentration required to kill 50% of 84 day old worms 5 days after drug treatment.; assay type: functional, organism-based; conditions: Egyptian, 120 h
[20] = Plasma protein binding determined at 1uM by LC-MS/MS.; assay type: ADME, cell-free
[21] = Concentration required to kill 50% MRC-5 cells as detected by Alamar blue staining; assay type: toxicity, cell-based, MRC5; conditions: homo sapiens, read-out: TC50 (the source's name)
[22] = male, Swiss albino, read-out: Bioavailability

Row | Compound | AUC(0-inf) [1] [ng·h/mL] | remaining at 0.5 h, 1 µM [3] [%] | Vd [4] [L/kg] | remaining at 0.5 h, 1 µM [5] [%] | Lipophilicity [7] | Binding ([8]; mouse) [%] | concentration at 4 h [9] [ng/mL] | clearance [10] [mL/min/kg] | bioavailability [11, 22] [%] | solubility kinetic at 24 h [12] [µM] | half-life [13] [min] | concentration at 24 h [15] [ng/mL] | Tmax [16] [min] | Binding ([20]; mouse) [%] | EC50 (Schistosoma mansoni [2]) [nM] | CC50 [6] [nM] | EC50 (Schistosoma mansoni [14]) [nM] | also measured
1 | Fc1ccc(-c2cn3c(-c4ccc5[nH]ncc5c4F)c(C(F)(F)F)nc3cn2)cc1C(F)(F)C(F)(F)F |  |  |  |  | 5.6 = | 100 | 359 |  |  |  |  |  | 120 |  |  | 11700 |  | concentration at 4 h [17]: 556 ng/mL; bioavailability [11]: 170%; Efficacy (Schistosoma mansoni [18]): 1.84%
2 | Fc1ccc(-c2cn3c(-c4ccc5[nH]ncc5c4F)c(C(F)(F)F)nc3cn2)cc1C(F)(F)F |  |  |  |  | 5.29 = |  | 298 |  |  |  |  |  |  |  |  | 16600 |  | concentration at 4 h [17]: 1500 ng/mL; Efficacy (Schistosoma mansoni [18]): 1.84%
3 | CC(C)c1nc2cnc(-c3cccc(C(F)(F)F)c3)cn2c1-c1ccc2[nH]ncc2c1F | 929 | 83.1 | 3.44 | 93.9 | 4.56 = | 99.975 | 194 | 9.15 | 63.2 | 1.52 (≈ 0.668 µg/mL) | 362 | 18 | 30 |  | 51.7 | 15100 | 30.7 | Binding ([8]; human): 99.997%
4 | COc1ccc(-c2c(C(C)C)nc3cnc(-c4ccnc(N(C)C)c4)cn23)cc1O | 48.3 |  | 2.98 | 31.9 | 4.33 = |  | 1.11 | 173 | 6.57 | 0.467 (≈ 0.188 µg/mL) | 19.9 | 0.1 | 15 |  | < 939 |  |  | Binding [19]: 98.4537%
5 | COc1ccc(-c2c(C3CC3)nc3cnc(-c4cccc(C(F)(F)F)c4)cn23)cc1O | 77.9 |  | 4.58 | 41.3 | 4.62 = |  | 1.88 | 108 | 3.64 | 1.2 (≈ 0.51 µg/mL) | 62.4 | 0.1 | 15 |  | 62.5 |  | 71.5 | Binding [19]: 99.9319%
6 | Oc1ccc(-c2c(C(F)(F)F)nc3cnc(-c4cccc(C(F)(F)F)c4)cn23)c(F)c1 | 203 |  | 9.55 | 58.7 | 4.84 = | 99.965 | 43.9 | 41.2 | 58.4 | 17.1 (≈ 7.55 µg/mL) | 268 | 1.9 | 15 | 100 | < 443 |  | < 48.8 | 
7 | CCc1nc2cnc(-c3cccc(C(F)(F)F)c3)cn2c1-c1ccc(O)cc1F | 144 |  | 2.17 | 39 | 3.76 = | 99.87 | 4.15 | 58.2 | 7.35 | 17.5 (≈ 7.02 µg/mL) | 33.6 | 0.1 | 15 |  | 85.9 | 18700 | < 140 | EC50 (Schistosoma haematobium): 151 nM; CC50 [21]: 17500 nM

Second part, led by results:

Row | AUC(0-inf) [1] [ng·h/mL] | remaining at 0.5 h, 1 µM [3] [%] | Vd [4] [L/kg] | remaining at 0.5 h, 1 µM [5] [%] | Lipophilicity [7] | Binding ([8]; mouse) [%] | concentration at 4 h [9] [ng/mL] | clearance [10] [mL/min/kg] | bioavailability [11, 22] [%] | solubility kinetic at 24 h [12] [µM] | half-life [13] [min] | concentration at 24 h [15] [ng/mL] | Tmax [16] [min] | Binding ([20]; mouse) [%] | Compound | EC50 (Schistosoma mansoni [2]) [nM] | CC50 [6] [nM] | EC50 (Schistosoma mansoni [14]) [nM] | also measured
8 | 195 | 68.4 | 3.67 | 95.9 | 5.11 = | 100 | 12.5 | 42.8 | 14.5 | 91.9 (≈ 39.8 µg/mL) | 95.4 | 0.1 | 15 |  | CC(C)c1nn2cnc(-c3cccc(C(F)(F)F)c3)cc2c1-c1c(F)cc(O)cc1F | < 12.2 | 8400 | 21.9 | Binding ([8]; human): 100%
9 | 844 | 34.3 | 2.91 | 53.6 | 5.37 = | 99.865 | 289 | 10.2 | 88.5 | 1.11 (≈ 0.47 µg/mL) | 216 | 9.8 | 15 | 99.8779 | Cc1nc2cnc(-c3ccc(F)c(C(F)(F)F)c3)cn2c1-c1c(F)cc(O)cc1F | 124 | 7560 | 118 | EC50 (Schistosoma haematobium): 41.5 nM; Binding ([8]; human): 99.9645%
10 | 490 |  | 6.81 | 68 | 5.49 = | 99.95 | 130 | 17 | 84.8 | 0.643 (≈ 0.29 µg/mL) | 446 | 10.5 | 30 | 100 | COc1cc(-c2c(C(C)C)nc3cnc(-c4cccc(C(F)(F)F)c4)cn23)cc2cn[nH]c12 | 527 |  | 428 | EC50 (Schistosoma haematobium): 149 nM
11 | 53.1 |  | 3.65 | 43 | 4.92 = |  | 0.1 | 158 | 1.48 | 1.95 (≈ 0.777 µg/mL) |  | 0.1 | 15 |  | COc1ccc(-c2c(C)nc3ccc(-c4cccc(C(F)(F)F)c4)cn23)cc1O | < 684 |  |  | Binding [19]: 99.8676%
12 | 49.9 | 31 | 1.33 | 32.9 | 4.95 = |  | 0.1 | 168 |  | 2 (≈ 0.747 µg/mL) | 10.3 | 0.1 | 15 | 99.76 | Oc1ccc(-c2cnc3cnc(-c4cccc(C(F)(F)F)c4)cn23)c(F)c1 | 2120 |  | 2320 | CC50 [21]: > 38300 nM; Binding ([20]; human): 99.88%
